Laboratory results taken from BindingDB's records for doi:10.1021/jm701562x (Johannes Gutenberg University, 2008).
Counter-ions that a name gives are not always drawn.

What was measured:
[1] = target: Gamma-aminobutyric acid receptor subunit alpha-2 (Rattus norvegicus, UniProt P23576); experiment: Agonist activity at rat recombinant GABAA alpha-2-beta-3-gamma-2 receptor expressed in HEK293 cells assessed as normalization of GABA-induced current by whole cell patch-clamp technique
Outline: (§1)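 HEK293 cells transiently co-transfected (calcium phosphate) with rat αi, β3 and γ2S cDNAs plus EGFP marker; recorded 2 days later by whole-cell patch clamp in HEPES saline pH 7.35.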

[2] = target: Gamma-aminobutyric acid receptor subunit alpha-1 (Rattus norvegicus, UniProt P62813); experiment: Agonist activity at rat recombinant GABAA alpha-1-beta-3-gamma-2 receptor expressed in HEK293 cells assessed as normalization of GABA-induced current by whole cell patch-clamp technique; outline: as §1
Sequence of Gamma-aminobutyric acid receptor subunit alpha-1 (P62813 whole entry): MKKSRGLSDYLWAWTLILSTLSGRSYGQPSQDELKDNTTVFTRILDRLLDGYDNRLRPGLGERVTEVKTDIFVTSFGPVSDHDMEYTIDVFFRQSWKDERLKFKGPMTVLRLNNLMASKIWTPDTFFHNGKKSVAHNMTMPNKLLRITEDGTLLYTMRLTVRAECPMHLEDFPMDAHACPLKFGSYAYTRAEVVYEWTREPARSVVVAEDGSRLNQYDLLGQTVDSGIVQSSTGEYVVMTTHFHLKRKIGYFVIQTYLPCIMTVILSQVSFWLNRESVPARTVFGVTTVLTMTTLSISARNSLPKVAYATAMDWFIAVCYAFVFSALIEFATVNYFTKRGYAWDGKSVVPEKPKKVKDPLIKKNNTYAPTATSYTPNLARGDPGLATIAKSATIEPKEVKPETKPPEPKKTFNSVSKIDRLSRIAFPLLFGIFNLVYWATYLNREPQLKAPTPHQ

Sequence of Gamma-aminobutyric acid receptor subunit alpha-2 (P23576 whole entry): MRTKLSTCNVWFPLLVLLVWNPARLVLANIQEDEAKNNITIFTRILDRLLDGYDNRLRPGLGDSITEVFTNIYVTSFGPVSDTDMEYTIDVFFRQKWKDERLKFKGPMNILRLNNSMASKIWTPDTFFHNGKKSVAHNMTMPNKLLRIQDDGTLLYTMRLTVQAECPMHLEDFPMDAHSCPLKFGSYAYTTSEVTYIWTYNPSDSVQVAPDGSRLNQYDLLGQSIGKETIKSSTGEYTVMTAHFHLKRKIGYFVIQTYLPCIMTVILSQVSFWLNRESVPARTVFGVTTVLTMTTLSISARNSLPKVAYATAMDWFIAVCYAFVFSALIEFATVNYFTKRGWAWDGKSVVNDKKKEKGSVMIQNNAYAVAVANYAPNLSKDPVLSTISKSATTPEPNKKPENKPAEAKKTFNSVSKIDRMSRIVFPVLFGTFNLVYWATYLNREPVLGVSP

EC50 [1]: 182 µM | EC50 [2]: 280 µM
SMILES: NCc1n[nH]c(=O)o1 [5-Aminomethyl-3H-[1,3,4]oxadiazol-2-one Hydrochloride]
